Activation data for 104 compounds are collected here from PubChem BioAssay AID522 (The Scripps Research Institute Molecular Screening Center, 2006).

SMILES strings stand for the structures. About 1,200 (1.8%) of roughly 65,000 compounds were called active. The sample holds actives, similar compounds and a random draw of the others, so the mix is not that of the screen. A number with no mark means an inactive call.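 The calls were made as follows: active = activation above the mean activation of all tested compounds plus 3 SD (cut at about 50% in these data); inactive = the rest.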

Steroidogenic factor 1 (Homo sapiens), sequence (Q13285 whole entry, looked up, the tested form may be a part): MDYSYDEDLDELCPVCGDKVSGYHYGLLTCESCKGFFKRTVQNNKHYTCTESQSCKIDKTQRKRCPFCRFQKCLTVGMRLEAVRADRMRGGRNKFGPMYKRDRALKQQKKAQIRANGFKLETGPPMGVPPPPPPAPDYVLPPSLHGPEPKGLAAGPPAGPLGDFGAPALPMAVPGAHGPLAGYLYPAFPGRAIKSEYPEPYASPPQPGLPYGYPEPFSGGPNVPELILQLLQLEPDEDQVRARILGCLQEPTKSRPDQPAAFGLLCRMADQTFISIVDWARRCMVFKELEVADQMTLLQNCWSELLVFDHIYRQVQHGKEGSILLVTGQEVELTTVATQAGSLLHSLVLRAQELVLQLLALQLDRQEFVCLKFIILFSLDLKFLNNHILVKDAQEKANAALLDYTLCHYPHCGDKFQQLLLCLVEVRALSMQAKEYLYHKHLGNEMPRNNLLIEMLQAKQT

The target of the assay is Steroidogenic factor 1 (Homo sapiens) (UniProt Q13285). The assay is described as follows: SF-1 ligand-binding domain transactivation enhancers – cell-based, CHO-K1, Gal4-SF-1 LBD, luciferase luminescence, primary screen (AID 522). The following applies: CHO-K1 Gal4-SF-1 LBD luciferase reporter; at 10 µM; hits give high values; % increase over DMSO SF-1-specific signal. In short, it runs like this:
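Assay system: CHO-K1 cells co-transfected with Gal4 DBD–human SF-1 LBD, 5xGal4 luciferase reporter / Input: 4,000 cells per well / Incubation: 20 h compound exposure at 37 °C after 1 h cell settling / Detection: SteadyLite luciferase luminescence / Control set: DMSO negative control and −SF1 background wells / Replication: one test per compound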
(In general: A reporter such as luciferase makes a cellular process visible.)
Consider `CC(C)C(=O)Nc1cccc(C(=O)Nc2ccc3c(c2)OCO3)c1`, for which the activation was 55% (active).

`CC(C)C[C@H](NC(=O)Nc1cccc(C(F)(F)F)c1)C(=O)O`: the activation was -1.1%.

On to `Clc1ccc(Cc2nnc(-c3cccs3)o2)cc1`, for which the activation was 59.5% (active).

Take `CC(C)Cn1c(CCC(=O)O)ccc1-c1cccs1`: the activation is 2.5%.

`CC(C)Cc1cc(C(=O)Nc2cc(Br)ccc2O)no1`: the activation is 11.7%.

For `Cc1cc(C)nc(NC(=O)Nc2ccccc2C(F)(F)F)n1`, the activation is 14.8%.

Take `CS(=O)(=O)c1ccc2nc(NC(=O)CN3CCCCCC3)sc2c1`: the activation is -3.6%.

In the case of `CN(Cc1ccccc1)C(=O)CCNC(=O)Cn1cnc2ccccc2c1=O`, the activation is -16%.

For `COc1ccc(CCN(C)C(=O)C2CCCN(Cc3ccc(OC)c(OC)c3)C2)cc1OC` (centres undefined), the activation is 5.8%.

For the compound `Cc1c(C(=O)CN2CCOCC2)[nH]c2ccccc12`, the activation was 8.5%.

Turning to `Fc1ccc2nc(Nc3nc4c(s3)CCCC4)sc2c1`, the activation is 90% (active).

On to `COc1ccc(OC)c(C2N(c3ccccn3)C(=O)C3CCCN32)c1` (centres undefined), for which the activation was -12.3%.

With `Cc1ccc(Cc2nc(-c3cccc(C)c3)no2)cc1`, the activation is 53.9% (active).

For the compound `COc1ccc(CC(=O)Nc2ccc(-c3nnc(-c4ccc(C)cc4)o3)cc2)cc1`, the activation is -47.6%.

Consider `Nc1ccc(-c2nnc(-c3ccc(-c4ccccc4)cc3)o2)cc1`, for which the activation is 55.2% (active).

`COc1ccccc1N1CCN(C(=O)Cn2nnc(-c3cccs3)n2)CC1`: the activation was 5%.

Regarding `O=C(CSc1nnc(-c2ccco2)n1Cc1ccccc1)NC(=O)NCc1ccco1`, the activation was -12.1%.

For the compound `COc1ccc(S(=O)(=O)N2CCN(C(=O)c3cccs3)CC2)cc1OC`, the activation was -5.5%.

`COc1cccc(N(CC(=O)Nc2cccc(N(C)S(C)(=O)=O)c2)S(C)(=O)=O)c1`: the activation was 1.3%.

On to `COC(=O)c1sccc1NC(=O)c1csc2c1CCCC2`, for which the activation is -11.7%.

Regarding `Clc1ccc(Cc2nn3c(-c4ccncc4)nnc3s2)cc1`, the activation was 15.3%.

Turning to `COC(=O)[C@H](C(C)C)n1c(C)c(C(C)=O)c(C(C)=O)c1C`, the activation was 5.7%.

Take `CC(C)(C)c1ccc(C(=O)CSc2ncn[nH]2)cc1`: the activation was 57.1% (active).

`COc1ccc(N2C(=O)c3cccc4cccc(c34)C2=O)nn1`: the activation was 0.5%.

With `Clc1cccc(Cl)c1Cn1nnc(-c2cccs2)n1`, the activation was 50.8% (active).

On to `O=C1CCC(C(=O)Nc2ccc(OC(F)F)cc2)N1` (centres undefined), for which the activation is -10.9%.

On to `COc1ccc(Cn2nnc3c(=O)[nH]c(C4CCN(C(=O)c5ccccc5Cl)CC4)nc32)cc1`, for which the activation was -2.2%.

On to `CCN(C(=O)CSc1ncn[nH]1)c1cccc2ccccc12`, for which the activation was 16.4%.

In the case of `CCOC(=O)c1cn(CC(=O)Nc2ccc(C(C)C)cc2)nn1`, the activation was 3.2%.

Turning to `COc1ccc(NC(=O)Nc2cccc3cccnc23)cc1`, the activation was 65.5% (active).

As for `Cc1cc(C)cc(N(CC(=O)NCC2CCCO2)S(=O)(=O)c2c(C)noc2C)c1` (centres undefined), the activation was -8.7%.

`CCOC(=O)c1[nH]c2ccc(OC)cc2c1NC(=O)CCN1CCN(Cc2ccccc2)CC1`: the activation is -7.7%.

On to `CCCOc1cccc(C(=O)Nc2nnn(CCC)n2)c1`, for which the activation is 26.3%.

For the compound `C=CCn1c(CC(=O)Nc2cccc(OC)c2)nnc1SCC(=O)NC1CCCCC1`, the activation was 12.8%.

For `N#CC1=C(N)C(C#N)(C#N)[C@H](c2ccsc2)[C@H]2COCC=C12`, the activation was -1.6%.

In the case of `CCS(=O)(=O)N1CCCC(C(=O)NCCCN(C)Cc2ccccc2)C1` (centres undefined), the activation is -14.4%.

Consider `O=C(c1cc(-c2cccs2)on1)N1CCCCC1`, for which the activation was 41.3%.

Consider `COc1ccc(C2C(C(=O)Nc3ccccc3OC)=C(C)Nc3nnnn32)c(OC)c1` (centres undefined), for which the activation is -6.7%.

As for `COc1cc(NS(=O)(=O)c2ccccc2)ccc1-n1nc(C)cc1C`, the activation is -10.6%.

For `CCCCOC(=O)NCN1C(=O)C2C3C=CC(C3)C2C1=O` (centres undefined), the activation was -13.3%.

Take `COc1ccc(CNC(=O)C2CCN(S(=O)(=O)N3CCOCC3)CC2)cc1`: the activation is 18.7%.

In the case of `CCOc1ccc2cc(C#N)c(SCC(=O)OC)nc2c1`, the activation is 26.5%.

Consider `Cn1c(=O)c(C(=O)Nc2ncccn2)c(O)c2ccccc21`, for which the activation is 64.2% (active).

In the case of `Nc1ncc(-c2cc3ccccc3oc2=O)s1`, the activation was 79.3% (active).

For `COC(=O)C(NC(C)=O)(Nc1nc2c(s1)CCCC2)C(F)(F)F` (centres undefined), the activation was -0.1%.

For `COC(=O)c1ccc(Oc2nc(NC(C)C)nc(SC)n2)cc1`, the activation is 2.8%.

Turning to `CCc1ccccc1NC1c2ccccc2C(=O)N1c1cccnc1` (centres undefined), the activation was -5.1%.

As to `Cc1ccc(C(=O)Nc2nnc(-c3ccncc3)s2)o1`, the activation was 21.8%.

In the case of `Cc1ccccc1OCCC(=O)Nc1c(C)n(C)n(-c2ccccc2)c1=O`, the activation was 13.7%.

Turning to `CC(=O)Nc1ccc(S(=O)(=O)N2CCN(C3CCCCCCC3)CC2)cc1`, the activation is -6.4%.

As for `CCOc1cc(N2CCOCC2)c(OCC)cc1NC(=O)COc1cccc2cccnc12`, the activation was 8.2%.

As for `Cc1cccc(N2CCN(S(=O)(=O)c3ccc4c(c3)c(=O)n(C)c(=O)n4C)CC2C)c1` (centres undefined), the activation is 3.8%.

For `O=S(=O)(c1cccc(-c2nnc(SC(F)F)n2-c2ccccc2)c1)N1CCCCC1`, the activation was 4.3%.

For the compound `COc1cc(OC)c(C(=O)Nc2ccc(N(C)C)cc2)cc1OC`, the activation was 51.4% (active).

As to `COCCOC(=O)C1=C(C)Nc2nc(C)nn2C1c1ccccc1` (centres undefined), the activation is 4.8%.

`O=C(CSc1nnc2ccccn12)c1ccccc1`: the activation was 55.3% (active).

Turning to `CCOC(=O)c1nnn(CC(=O)Nc2cccc(F)c2)c1C(=O)OCC`, the activation was 2.1%.

For the compound `O=C(CN1C(=O)NC2(CCCCC2)C1=O)NCCC1=CCCCC1`, the activation is 2.8%.

For `C=C(C)COc1ccc(-c2n[nH]c(C)c2-c2ccccc2OC)c(O)c1`, the activation was -12.7%.

`CCOc1cccc(NC(=O)C2CCCN(S(=O)(=O)c3ccc(OC)cc3)C2)c1` (centres undefined): the activation is 0.1%.

In the case of `COc1cc(-c2nc(-c3ccncc3)no2)cc(OC)c1OC`, the activation is -2.5%.

Regarding `CCOC(=O)c1cccc(NC(=O)CN(c2ccc(C)cc2)S(=O)(=O)c2c(C)noc2C)c1`, the activation was -5.1%.

Take `O=C(CSc1nnc(-c2ccco2)n1CC1CCCO1)c1ccccc1` (centres undefined): the activation is 16.7%.

Take `CCOC(=O)c1c(C)[nH]c(C(=O)COc2ccc3c(c2)OCO3)c1C`: the activation is 28.5%.

On to `C=C(C)Cn1c(SCC(=O)NCc2ccco2)nc2sc3c(c2c1=O)CCC3`, for which the activation is -1.8%.

Regarding `CCOC(=O)C1CCN(C(=O)CC2C(=O)N(Cc3ccccc3)C(C)c3nc4ccccc4n32)CC1` (centres undefined), the activation is 14.5%.

For `CCOc1ccccc1NC(=O)Nc1cc(OC)ccc1OC`, the activation is -10%.

Turning to `Cn1c(=O)n(C)c2cc(C(=O)Nc3ccc4c(c3)OCO4)ccc21`, the activation is 21.2%.

As for `COC(=O)Cc1cc(=O)n(-c2nc3ccccc3s2)[nH]1`, the activation was -3%.

Turning to `COc1ccc(-n2nnnc2SCC(=O)c2ccc(OC)c(OC)c2)cc1`, the activation was -4.4%.

In the case of `O=C(Nc1ccc(NC(=O)c2cccs2)cn1)c1ccco1`, the activation was 73.3% (active).

Consider `COc1ccccc1NC(=O)c1ccc(C)s1`, for which the activation is 50.1% (active).

Consider `CCOC(=O)c1ccn(-c2nc(-c3ccco3)cc(C(F)(F)F)n2)n1`, for which the activation was 0.6%.

Turning to `O=C(CCS(=O)(=O)c1ccccc1)Nc1nc2c(s1)CCCC2`, the activation is 3.8%.

Consider `Cc1cccc(N2CCN(Cc3c(C)n(C)n(-c4ccccc4)c3=O)CC2)c1C`, for which the activation is 15.3%.

Take `COc1ccc(-c2cc(C(F)(F)F)n3nc(C(=O)N4CCOCC4)c(Cl)c3n2)cc1`: the activation was -9.4%.

For the compound `Cc1cc(Br)ccc1NC(=O)C1CCCO1` (centres undefined), the activation was -10.5%.

Regarding `Cn1c(=NC(=O)CSCC(=O)N2CCCCC2)sc2ccccc21`, the activation was 8.9%.

For `O=C(Nc1ccc(Cl)cn1)c1cnn2cccnc12`, the activation is 63.8% (active).

In the case of `COc1cc(-c2nc(S(=O)(=O)c3ccc(Cl)cc3)c(N(C)C)o2)cc(OC)c1OC`, the activation was -17.6%.

As to `Cc1nnc(Sc2nc3c(c(=O)[nH]c(=O)n3C)n2Cc2ccccc2)s1`, the activation is -15%.

For the compound `COc1ccc(NS(=O)(=O)c2ccc(NC(=O)C(C)(C(F)(F)F)C(F)(F)F)cc2)nn1`, the activation is -13.6%.

With `O=C(O)C1CCCCC1C(=O)Nc1ccc(Cl)cc1` (centres undefined), the activation was -2.8%.

For `CCc1nnc(NC(=O)c2cccs2)s1`, the activation was 50% (active).

Turning to `CCOC(=O)C1Cn2c(nc3c(c2=O)C(C)(CC)Cc2ccccc2-3)S1` (centres undefined), the activation was -8.9%.

For the compound `COc1cc(C2C(C#N)=C(C)NC3=C2C(=O)CC(C)(C)C3)ccc1O` (centres undefined), the activation is 1.5%.

Take `Cc1cccc(-c2noc(-c3ccc(F)cc3)n2)c1`: the activation was 77.6% (active).

In the case of `CCOC(=O)c1ccccc1NC(=O)CC1Nc2ccccc2NC1=O` (centres undefined), the activation was 3.2%.

For the compound `COc1ccccc1Nc1ncnc2c1oc1ccccc12`, the activation was 91.8% (active).

As for `COc1ccc(-c2cc(C(=O)NC(C(=O)O)C(C)C)c(C)o2)cc1OC` (centres undefined), the activation is 56.5% (active).

In the case of `CCOC(=O)c1ccc(-c2ccc(C(=O)Nc3cccnc3)o2)cc1`, the activation was 51.3% (active).

In the case of `O=C(CCc1ccccc1)Nc1cccc(-c2nnc(-c3ccco3)o2)c1`, the activation was 27.9%.

For the compound `Cn1c2c(c(=O)n(C)c1=O)C(c1ccc(O)cc1)Nc1ccccc1O2` (centres undefined), the activation was -0.7%.

`Cn1c(CC(=O)Nc2ccccc2)nnc1SCC(=O)c1ccccc1`: the activation is 4.4%.

As to `O=C(NCc1cn2ccsc2n1)Nc1ccc(Cl)cc1`, the activation is -1.8%.

With `C=CCn1c(=O)c2ccccc2n2c(SCC(=O)N3CCCc4ccccc43)nnc12`, the activation was -8.3%.

In the case of `CCc1nc(N2CCN(c3nc(C)cc(C)n3)CC2)c2oc3ccccc3c2n1`, the activation was 12%.

For the compound `Cc1cc(C(F)(F)F)c(C#N)c(SCC(=O)NC2CC2)n1`, the activation is -6.7%.

Consider `CCOC(=O)C1CCCN(C(=O)c2ccc(CS(=O)(=O)c3ccc(Br)cc3)o2)C1` (centres undefined), for which the activation is 19.7%.

For `Cc1cccc(NC(=O)COc2ccccc2C)n1`, the activation was -19.2%.

In the case of `O=C(c1cc(-c2ccccc2O)on1)N1CCCC1`, the activation was 20.3%.

For the compound `N#CC(=C1SC=CS1)c1nc(-c2ccccc2)cs1`, the activation was 80.9% (active).

With `Cc1nnc(SCCCn2c(N3CCCCC3)nc3c2c(=O)[nH]c(=O)n3C)s1`, the activation is -12.6%.

For `O=C(CN1CCN(C(=O)c2ccco2)CC1)Nc1ccc(Cl)c(C(F)(F)F)c1`, the activation is 11.1%.
